Results taken from ChEMBL document CHEMBL1671655, “Anidulafungin is fungicidal and exerts a variety of postantifungal effects against Candida albicans, C. glabrata, C. parapsilosis, and C. krusei isolates” (2009).
In brackets after ≈: the same amount, converted by molar mass. Activity calls are given as the source filed them. The rule behind the calls is not given here. Starred links: 1 amine or outer side, 2 acyl side, 3 side chain; linkers in the order of their positions; H or OH if unused. Positions of bridges follow the written chain, without caps; N, C: chain ends. Non-standard residues stand in square brackets, D forms with d. Residues, ends and D or L forms follow the SMILES beside them. *: point of attachment. pTerphenylCO(4''-OnC5H11) = CCCCCOc1ccc(-c2ccc(-c3ccc(C(=O)*)cc3)cc2)cc1; Orn(4R-OH,5R-OH) = O=C([C@H](C[C@@H](O)[C@@H](O)N[*:3])N[*:1])[*:2]; hTyr(3S-OH,4S-OH) = N[C@H](C(=O)O)[C@H](O)[C@@H](O)c1ccc(O)cc1; Pro(3S-OH,4S-Me) = C[C@H]1CN[C@H](C(=O)O)[C@H]1O; Hyp = O=C(O)[C@@H]1C[C@@H](O)CN1

Experiments:
Nakaseomyces glabratus [1] = experiment: Antifungal activity against Candida glabrata isolate 1 assessed as cell wall damage at MIC by Transmission electron microscopy; format: functional, organism-based
Procedure, shortened: (§1)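 Cells recovered 8 h after a 1-h drug exposure were grown on SDA for 24 h at 35°C. Colonies fixed at 4°C in 0.1 M cacodylate (pH 7.2) with 2% glutaraldehyde and 2% paraformaldehyde, ethanol-dehydrated and embedded in Lowicryl K4M. Thin sections examined by transmission EM.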

Candida albicans [2] = experiment: Increase in susceptibility to SDS in Candida albicans isolate 1 assessed as cell wall damage at 4 times MIC after 1 hr relative to control; format: functional, organism-based
Procedure, shortened: (§2)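 Cells recovered 8 h after a 1-h drug exposure were grown in YPD with 1% glucose to exponential phase and adjusted to OD599 0.1. Undiluted culture and 10-fold serial dilutions were spotted onto YPD plates containing SDS (0.01 to 0.04%), then incubated 72 h at 30°C. Growth compared with unexposed control cells; triplicate.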

Pichia kudriavzevii [3] = experiment: Antifungal activity against Candida krusei isolate 1 assessed as cell wall damage at 4 times MIC by Transmission electron microscopy; format: functional, organism-based; procedure, shortened: as §1
Candida albicans [4] = experiment: Fungicidal activity against Candida albicans isolate S assessed as log reduction in bacterial count at 16 times MIC after drug exposure for 1 hr followed by washout measured after 48 hrs in the absence of drug by PAFE study; format: functional
Procedure, shortened: (§3)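 Starting inoculum ~1 x 10^5 to 5 x 10^5 CFU/ml in MOPS-buffered RPMI 1640 (pH 7.0) with drug at multiples of the CLSI M27-A3 MIC. After 1 h at 35°C, cells washed and centrifuged three times at 1,400 x g for 10 min, then resuspended in warm drug-free RPMI. Shaken at 35°C and plated on SDA at 0–48 h; CFU counted after 48 h. Run twice per isolate; means.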

Pichia kudriavzevii [5] = experiment: Antifungal activity against Candida krusei isolate ATCC 6258 by CLSI M27-A3 broth microdilution method; format: functional
Procedure, shortened: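 CLSI M27-A3 broth microdilution in RPMI 1640 buffered to pH 7.0 with MOPS. Starting inoculum 0.5 x 10^3 to 2.5 x 10^3 cells/ml, incubated at 35°C. MIC read as the lowest concentration giving >50% growth reduction versus control. Each isolate tested on at least three occasions.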

Candida parapsilosis [6] = experiment: Fungicidal activity against Candida parapsilosis isolate S assessed as log reduction in bacterial count at 4 times MIC after 48 hrs by time-kill analysis; format: functional; details: Lodderomyces parapsilosis
Procedure, shortened: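 Isolates subcultured twice on SDA, then suspended to 0.5 McFarland and diluted into RPMI 1640 (MOPS, pH 7.0) with or without anidulafungin, giving about 1 x 10^5 to 5 x 10^5 CFU/ml. Tubes were shaken at 35°C. Samples were taken at 0, 2, 4, 8, 12, 24 and 48 h, serially diluted 10-fold, plated on SDA, and CFU counted after 48 h at 35°C. Each isolate was run twice; mean values.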

Pichia kudriavzevii [7] = experiment: Increase in susceptibility to calcofluor white in Candida krusei isolate ATCC 6258 assessed as cell wall damage at MIC after 1 hr relative to control; format: functional, organism-based
Procedure, shortened: (§4)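 Candida given a 1-h anidulafungin pulse in MOPS-buffered RPMI 1640 (pH 7.0) at 35°C, washed three times by centrifugation, and regrown drug-free. Cells collected 8 h later, grown in YPD with 1% glucose to exponential phase, and set to OD599 0.1. Undiluted culture and 10-fold dilutions (4 µl) spotted on YPD plates with calcofluor white, then 30°C for 72 h. Triplicate; compared with no-drug cells.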

Candida parapsilosis [8] = experiment: Increase in susceptibility to SDS in Candida parapsilosis isolate A assessed as cell wall damage at MIC after 1 hr relative to control; format: functional, organism-based; procedure, shortened: as §2
Nakaseomyces glabratus [9] = experiment: Increase in susceptibility to calcofluor white in Candida glabrata isolate 3 assessed as cell wall damage at 4 times MIC after 1 hr relative to control; format: functional, organism-based
Procedure, shortened: (§5)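 Cells recovered 8 h after a 1-h drug exposure were grown to exponential phase in YPD with 1% glucose and adjusted to OD599 0.1. Undiluted and 10-fold serially diluted cultures were spotted onto YPD plates containing calcofluor white, then incubated at 30°C for 72 h. Growth compared with no-drug control cells; triplicate.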

Candida albicans [10] = experiment: Antifungal activity against Candida albicans assessed as time period for bacterial regrowth inhibition after 1 hr drug exposure; format: functional
Candida albicans [11] = experiment: Fungicidal activity against Candida albicans isolate 1 assessed as log reduction in bacterial count at 4 times MIC after drug exposure for 1 hr followed by washout measured after 48 hrs in the absence of drug by PAFE study; format: functional; procedure, shortened: as §3
Nakaseomyces glabratus [12] = experiment: Fungicidal activity against Candida glabrata isolate 3 assessed as log reduction in bacterial count at MIC after 48 hrs by time-kill analysis; format: functional; details: isolate 3, 48 h
Procedure, shortened: (§6)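 Isolates subcultured twice on SDA, suspended to 0.5 McFarland, giving ~1 x 10^5 to 5 x 10^5 CFU/ml in MOPS-buffered RPMI 1640 (pH 7.0) with or without drug at multiples of MIC (MIC by CLSI M27-A3). Tubes shaken at 35°C with continuous drug. Sampled at 0–48 h, diluted 10-fold and plated on SDA; CFU counted after 48 h at 35°C. Run twice per isolate; means.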

Pichia kudriavzevii [13] = experiment: Increase in susceptibility to calcofluor white in Candida krusei isolate ATCC 6258 assessed as cell wall damage at 16 times MIC after 1 hr relative to control; format: functional, organism-based; procedure, shortened: as §5
Nakaseomyces glabratus [14] = experiment: Increase in susceptibility to SDS in Candida glabrata isolate 1 assessed as cell wall damage at 16 times MIC after 1 hr relative to control; format: functional, organism-based; procedure, shortened: as §2
Nakaseomyces glabratus [15] = experiment: Increase in susceptibility to calcofluor white in Candida glabrata isolate 1 assessed as cell wall damage at 16 times MIC after 1 hr relative to control; format: functional, organism-based; procedure, shortened: as §5
Nakaseomyces glabratus [16] = experiment: Fungicidal activity against Candida glabrata isolate 3 assessed as log reduction in bacterial count at 4 times MIC after 48 hrs by time-kill analysis; format: functional; details: isolate 3, 48 h; procedure, shortened: as §6
Candida parapsilosis [17] = experiment: Antifungal activity against Candida parapsilosis isolate A coincubated with mouse J774 macrophages assessed as macrophage induced bacterial cell killing at 4 times MIC (reference value: 19 +/- 9 %); format: functional
Candida parapsilosis [18] = experiment: Increase in susceptibility to calcofluor white in Candida parapsilosis isolate 1 assessed as cell wall damage at 16 times MIC after 1 hr relative to control; format: functional, organism-based; procedure, shortened: as §4
Pichia kudriavzevii [19] = experiment: Increase in susceptibility to SDS in Candida krusei isolate ATCC 6258 assessed as cell wall damage at 16 times MIC after 1 hr relative to control; format: functional, organism-based; procedure, shortened: as §2
Candida albicans [20] = experiment: Fungicidal activity against Candida albicans ATCC 90028 assessed as log reduction in bacterial count at 16 times MIC after drug exposure for 1 hr followed by washout measured after 48 hrs in the absence of drug by PAFE study; format: functional
Procedure, shortened: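 Inoculum of about 1 x 10^5 to 5 x 10^5 CFU/ml in MOPS-buffered RPMI (pH 7.0), shaken at 35°C and exposed to drug for 1 h. Cells then washed and centrifuged three times and resuspended in drug-free warm RPMI. Samples plated on SDA at 0, 2, 4, 8, 12, 24 and 48 h, with CFU counted after 48 h at 35°C. Run twice per isolate; values are means.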

Nakaseomyces glabratus [21] = experiment: Increase in susceptibility to SDS in Candida glabrata isolate 3 assessed as cell wall damage at 16 times MIC after 1 hr relative to control; format: functional, organism-based; procedure, shortened: as §2
Candida albicans [22] = experiment: Fungicidal activity against Candida albicans isolate 2 assessed as log reduction in bacterial count at 4 times MIC after 48 hrs by time-kill analysis; format: functional; details: isolate 2, 48 h; procedure, shortened: as §6

`CCCCCOc1ccc(-c2ccc(-c3ccc(C(=O)N[C@H]4C[C@@H](O)[C@@H](O)NC(=O)[C@@H]5[C@@H](O)[C@@H](C)CN5C(=O)[C@H]([C@@H](C)O)NC(=O)[C@H]([C@H](O)[C@@H](O)c5ccc(O)cc5)NC(=O)[C@@H]5C[C@@H](O)CN5C(=O)[C@H]([C@@H](C)O)NC4=O)cc3)cc2)cc1` [ANIDULAFUNGIN] ({pTerphenylCO(4''-OnC5H11)}-[Orn(4R-OH,5R-OH)]T[Hyp][hTyr(3S-OH,4S-OH)]T[Pro(3S-OH,4S-Me)]; lactam 1-C) was tested, and the Activity (Nakaseomyces glabratus [1]) was “Active”, the Activity (Candida albicans [2]) was “Active” and the Activity (Pichia kudriavzevii [3]) was “Active”. For the same molecule, the log reduction (Candida albicans [4]) was 2.52 log CFU/ml, the MIC (Pichia kudriavzevii [5]) was 0.06 µg/mL (≈ 0.0526 µM) and the log reduction (Candida parapsilosis [6]) was 2.77 log CFU/ml. For the same molecule, the Activity (Pichia kudriavzevii [7]) was “Active”, the Activity (Candida parapsilosis [8]) was “Active” and the Activity (Nakaseomyces glabratus [9]) was “Active”. The Time (Candida albicans [10]) was “>=12 hr”, the log reduction (Candida albicans [11]) was 1.18 and the log reduction (Nakaseomyces glabratus [12]) was 1 log CFU/ml. For the same molecule, the Activity (Pichia kudriavzevii [13]) was “Active”, the Activity (Nakaseomyces glabratus [14]) was “Active” and the Activity (Nakaseomyces glabratus [15]) was “Active”. The log reduction (Nakaseomyces glabratus [16]) was 2.76 log CFU/ml, the “inhibition (INH)” value (Candida parapsilosis [17]) was 42% and the Activity (Candida parapsilosis [18]) was “Active”. The Activity (Pichia kudriavzevii [19]) was “Active”, the log reduction (Candida albicans [20]) was 2.14 and the Activity (Nakaseomyces glabratus [21]) was “Active”. The log reduction (Candida albicans [22]) was 2.33 log CFU/ml.
